This note sets out measurements from PubChem BioAssay.

A short description of assay [1]: inhibitors of TNFa-induced NFkB p65 translocation, primary screen, imaging, HUVEC, MLSMR starter and 10KST1 sets (AID 438;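 active means inhibition above 20% together with a positive visual image hit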;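 further: compound added about 3h40 before a 20 min TNFalpha stimulation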;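 on inhibition: signal is the nuclear over cytoplasmic p65 intensity ratio per well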). To be noted: HUVEC TNFa-induced p65 nuclear translocation; cell count: measured here: nuclei count (cytotoxicity indicator), at 2.08 µM; inhibition: at 2 µM, stronger effect = higher value, 0% TNFa-plus-vehicle, 100% no-TNFa wells.
Assay [2] is described as follows: inhibitors of mutant huntingtin aggregation, primary screen, imaging, exon1htt(103Q)mCFP cells, high-content imaging (AID 483;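 active means visual image review flags a hit and inhibition of aggregation exceeds 20%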;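 further: compound exposure lasted 3 days before fixation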;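 on nuclei count: percent of the per-plate median nuclei count of sample wells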). To be noted: exon1htt(103Q)mCFP cell line, aggregate imaging, at 2 µM; inhibition of aggregation: stronger effect = higher value; nuclei count: measured here: cell count, toxicity.
The nature of assay [3]: inhibitors of E-selectin induction by TNFa, primary screen, imaging, HUVEC, immunofluorescence, MLSMR starter and 10KST1 sets (AID 487;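 active means visually confirmed hit in the image check and inhibition above 20%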;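 on inhibition: signal is fraction of cell area covered by stained E-selectin grains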;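 on nuclei count: 100% = median nuclei count of all wells on the same plate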). To be noted: HUVEC TNFalpha-induced E-selectin immunofluorescence imaging, at 2 µM; inhibition: stronger effect = higher value; nuclei count: measured here: cell number, toxicity.
Assay [4] concerns the target Voltage-gated potassium channel subunit beta-2 (Rattus norvegicus) (UniProt P62483). In words: KvBeta enzyme negative modulators, primary screen, biochemical, NADPH fluorescence (AID 622;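 active means fluorescence slope higher than the sample average by over 3 SD, cut at about -0.22 in these data, passing the limit was not always enough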;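 further: slope of raw intensity against log time taken from 70 to 1610 s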). To be noted: recombinant KvBeta, 4-cyanobenzaldehyde reduction, at 10 µM, stronger effect = higher value.
Assay [5] has the same target. The experiment in a line: KvBeta positive modulators, primary screen, biochemical, NADPH fluorescence (AID 623).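 Further: fluorescence intensity change per second fitted from 20 to 320 s.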 To be noted: Recombinant KvBeta, NADPH fluorescence decrease slope, 10 min; at 10 µM; stronger effect = lower value.
Assay [6] concerns the target Muscarinic acetylcholine receptor M4 (Homo sapiens) (UniProt P08173). The experiment in a line: compounds altering M4/GIRK thallium flux, either direction, primary screen, M4 allosteric agonist project, cell-based, HEK293 M4/GIRK, BTC-AM (AID 625;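 active means fluorescence slope after compound addition differing from the mean of all tested samples at 99.7% confidence, mostly higher but some lower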;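 further: thallium influx through GIRK channels coupled to M4 in HEK293 cells with BTC-AM dye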). To be noted: at 10 µM, actives lie on both sides. The essentials: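 assay system = HEK293 cells with M4 receptor and GIRK channels | medium = pH 7.3 thallium assay buffer | doses = 10 µM final, single point | timing = cells overnight at 37 °C, BTC-AM loading 1 h, reads 2 min total | signal = BTC-AM fluorescence, 1 Hz kinetic reads | read-out = post-addition slope, 15–24 s, of baseline-normalized fluorescence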

The nature of assay [7]: inhibitors of Sendai virus-induced IRF3 signaling, primary screen, TLR/RLR signaling modifier project, cell-based, Sendai virus stimulus, luciferase, 10K MLSCN set (AID 602276;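 active means inhibition at or above 50% at 10 µM; inactive means inhibition below 50%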;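 further: firefly luciferase from ISG56 promoter only with Renilla not read in this screen; 0% = Sendai virus plus DMSO and 100% = medium plus DMSO without virus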). To be noted: HEK293 RL24 IRF3 luciferase reporter, at 10 µM, stronger effect = higher value.
Assay [8] can be described thus: inhibitors of poly I:C-induced TLR3 signaling, primary screen, cell-based, poly I:C stimulus, luciferase, 10K MLSCN set (AID 602277;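 active means inhibition of the reporter signal at or above 50%; inactive means inhibition below 50%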). To be noted: HEK293-TLR3 RL24 IRF3 luciferase reporter, at 10 µM, stronger effect = higher value.

Active and inactive are the calls of the source.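 How the source made its calls, unless noted: active means NADPH fluorescence slope more negative than the mean of all samples by about 3 SD, 99.7% confidence; inactive means the rest.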

Chain of Voltage-gated potassium channel subunit beta-2 (Rattus norvegicus) (P62483 whole entry, looked up): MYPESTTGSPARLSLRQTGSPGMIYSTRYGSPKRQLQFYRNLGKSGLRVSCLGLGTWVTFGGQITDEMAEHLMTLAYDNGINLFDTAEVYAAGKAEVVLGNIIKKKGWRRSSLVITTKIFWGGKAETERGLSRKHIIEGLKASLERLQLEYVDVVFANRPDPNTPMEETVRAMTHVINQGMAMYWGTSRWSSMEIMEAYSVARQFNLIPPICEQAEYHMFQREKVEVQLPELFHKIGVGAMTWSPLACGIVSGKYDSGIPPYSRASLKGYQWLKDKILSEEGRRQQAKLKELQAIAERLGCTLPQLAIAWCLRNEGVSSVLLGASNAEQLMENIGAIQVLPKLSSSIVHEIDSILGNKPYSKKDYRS
Chain of Muscarinic acetylcholine receptor M4 (Homo sapiens) (P08173 whole entry, looked up): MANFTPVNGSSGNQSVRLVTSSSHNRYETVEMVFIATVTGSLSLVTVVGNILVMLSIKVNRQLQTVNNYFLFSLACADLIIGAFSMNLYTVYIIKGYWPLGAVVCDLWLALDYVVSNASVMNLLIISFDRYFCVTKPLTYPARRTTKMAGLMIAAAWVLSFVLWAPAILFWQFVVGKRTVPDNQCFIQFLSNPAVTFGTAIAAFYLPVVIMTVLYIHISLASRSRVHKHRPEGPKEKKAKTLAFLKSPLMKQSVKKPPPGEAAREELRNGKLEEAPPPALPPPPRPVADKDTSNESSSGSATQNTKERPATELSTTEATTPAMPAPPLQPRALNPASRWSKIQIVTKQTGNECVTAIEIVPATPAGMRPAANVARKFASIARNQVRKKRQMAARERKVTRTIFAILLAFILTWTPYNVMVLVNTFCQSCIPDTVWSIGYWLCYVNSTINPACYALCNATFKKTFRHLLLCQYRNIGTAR

Take `COc1ccc(Cc2nnc3n2N=C(c2cc4ccccc4o2)CS3)cc1OC`: the cell count in assay [1] was found to be 378. The inhibition in assay [1] was -16.3% (inactive); in assay [3], 38.3% (inactive); in assay [7] it was 11.3% (inactive); in assay [8], 26% (inactive). Besides, in assay [2], the inhibition of aggregation was 40.2% (active). The values for the nuclei count in assay [2] and in assay [3] were 43.3% and 51.6%, respectively. The fluorescence slope in assay [4] was -0.346 (inactive); in assay [6] it was 0.00468 (inactive). For the same compound, the NADPH fluorescence slope in assay [5] is -7.6e-05 (inactive).
As to `Cn1c(CN2CCOCC2)nc2cc(NC(=O)c3ccccc3Cl)ccc21`, the cell count in assay [1] was 463. Also, the inhibition was 7.9% (inactive) in assay [1], -19.9% (inactive) in assay [3], 8.55% (inactive) in assay [7] and 2.36% (inactive) in assay [8]. In assay [2], the inhibition of aggregation is -4.3% (inactive). The results for the nuclei count in assay [2] and in assay [3] were 102% and 113%, respectively. In addition, the fluorescence slope in assay [4] is -0.588 (inactive); in assay [6] it was 0.00633 (inactive). Also, the NADPH fluorescence slope in assay [5] is -2.3e-05 (inactive).
For `O=C(NCc1ccc(F)cc1)c1cc(-c2ccco2)on1`, in assay [1], the cell count stood at 330. In addition, the inhibition in assay [1] was -17.6% (inactive); in assay [3], 29.3% (inactive); in assay [7], -17.1% (inactive); in assay [8], -42.6% (inactive). Also, the inhibition of aggregation in assay [2] is 18.1% (inactive). Further, the nuclei count amounted to 92% in assay [2] and 102% in assay [3]. The values for the fluorescence slope in assay [4] and in assay [6] were -0.46 (inactive) and 0.00521 (inactive), respectively. Also, the NADPH fluorescence slope in assay [5] was -5.1e-05 (inactive).
As for `CCSCCC(NC1=CC(=O)CC(C)(C)C1)C(=O)O` (stereo not drawn), the cell count in assay [1] turned out to be 353. Moreover, the inhibition in assay [1] was 9.3% (inactive); in assay [3], -77.8% (inactive); in assay [7], -16.8% (inactive); in assay [8] it was 98.7% (active). The inhibition of aggregation in assay [2] is 13.5% (inactive). The figures for the nuclei count in assay [2] and in assay [3] were 98% and 94.9%, respectively. Moreover, the results for the fluorescence slope in assay [4] and in assay [6] were -0.566 (inactive) and 0.00496 (inactive), respectively. Also, in assay [5], the NADPH fluorescence slope was -6.6e-05 (inactive).
`CCOc1cc(C2C(C#N)=C(N)OC(C)=C2C(C)=O)cc(Br)c1O` (stereo not drawn): the cell count in assay [1] was determined as 235. The inhibition was 11% (inactive) in assay [1], -29.3% (inactive) in assay [3], 12.3% (inactive) in assay [7] and 20.1% (inactive) in assay [8]. Besides, the inhibition of aggregation in assay [2] was -9.7% (inactive). Besides, the nuclei count in assay [2] was found to be 95.5%; in assay [3] it was 97.7%. The fluorescence slope was -0.252 (inactive) in assay [4] and 0.00684 (inactive) in assay [6]. In addition, in assay [5], the NADPH fluorescence slope was -2.9e-05 (inactive).
With `CCN(CC)CCCN(Cc1cc2cc(OC)ccc2[nH]c1=O)C(=O)Nc1ccccc1`, the cell count in assay [1] came to 327. Moreover, the inhibition in assay [1] is 7.1% (inactive); in assay [3] it was -31.9% (inactive); in assay [7] it was 17.1% (inactive); in assay [8], 29.7% (inactive). The inhibition of aggregation in assay [2] is -3.3% (inactive). In addition, the nuclei count was determined as 86.4% in assay [2] and 105% in assay [3]. The fluorescence slope in assay [4] was -0.382 (inactive); in assay [6] it was 0.00643 (inactive). In addition, the NADPH fluorescence slope in assay [5] was -5.9e-06 (inactive).
For `COc1ccccc1-c1c(C)nn2c(N3CCC4(CC3)OCCO4)cc(C)nc12`, the cell count in assay [1] came out at 540. In addition, the inhibition in assay [1] was -2.1% (inactive); in assay [3] it was -42.2% (inactive); in assay [7], 13.5% (inactive); in assay [8], 12.2% (inactive). Further, the inhibition of aggregation in assay [2] is -9.7% (inactive). Further, the nuclei count was 91.2% in assay [2] and 111% in assay [3]. The fluorescence slope is -0.545 (inactive) in assay [4] and 0.00547 (inactive) in assay [6]. Further, the NADPH fluorescence slope in assay [5] is -4.6e-05 (inactive).
On to `Cc1ccc(Cn2nnc3c(=O)[nH]c(C4CCN(C(=O)c5cccs5)CC4)nc32)cc1`, for which the cell count in assay [1] is 430. Further, the inhibition is 5.1% (inactive) in assay [1], -71.2% (inactive) in assay [3], 5.84% (inactive) in assay [7] and 10.8% (inactive) in assay [8]. The inhibition of aggregation in assay [2] is -16.4% (inactive). Besides, the nuclei count was found to be 106% in assay [2] and 109% in assay [3]. Besides, the fluorescence slope in assay [4] is -0.546 (inactive); in assay [6] it was 0.00572 (inactive). In addition, the NADPH fluorescence slope in assay [5] is 1.3e-05 (inactive).
With `O=C(NC1CCCC1)c1cc(-c2cccs2)on1`, the cell count in assay [1] was 443. Further, the inhibition was -5.1% (inactive) in assay [1], 16.1% (inactive) in assay [3], -40.4% (inactive) in assay [7] and -146% (inactive) in assay [8]. Besides, the inhibition of aggregation in assay [2] was -2.2% (inactive). Also, the results for the nuclei count in assay [2] and in assay [3] were 99.3% and 105%, respectively. Besides, the fluorescence slope in assay [4] is -0.441 (inactive); in assay [6], 0.00483 (inactive). For the same compound, the NADPH fluorescence slope in assay [5] is -2.8e-06 (inactive).
For `O=C(O)c1cc2c([nH]c1=O)CCCC2`, in assay [1], the cell count is 661. In addition, the inhibition in assay [1] was -18.4% (inactive); in assay [3], -0.2% (inactive); in assay [7] it was 13.7% (inactive); in assay [8] it was 24.4% (inactive). Besides, the inhibition of aggregation in assay [2] was 24.5% (inactive). Further, the nuclei count in assay [2] was 96.3%; in assay [3], 100%. Besides, the fluorescence slope in assay [4] is -0.585 (inactive); in assay [6] it was 0.00466 (inactive). In addition, the NADPH fluorescence slope in assay [5] is 2.3e-05 (inactive).
`CCC(C)OC(=O)n1ccc(C(=O)Nc2nccs2)n1` (stereo not drawn): the cell count in assay [1] came to 604. Also, the inhibition in assay [1] is -8.2% (inactive); in assay [3], -79.6% (inactive); in assay [7], -5.02% (inactive); in assay [8], -27.4% (inactive). Further, the inhibition of aggregation in assay [2] is 8.2% (inactive). Moreover, the nuclei count in assay [2] is 95%; in assay [3], 131%. The fluorescence slope in assay [4] is -0.575 (inactive); in assay [6] it was 0.00527 (inactive). Further, the NADPH fluorescence slope in assay [5] is -1.9e-05 (inactive).
`Cc1cccc(-n2nnc(C(=O)NCc3ccccc3)c2N)c1`: the cell count in assay [1] was determined as 477. The inhibition in assay [1] is 2.1% (inactive); in assay [3] it was -2.7% (inactive); in assay [7] it was 9.81% (inactive); in assay [8], 9.19% (inactive). In addition, in assay [2], the inhibition of aggregation was -17.4% (inactive). The values for the nuclei count in assay [2] and in assay [3] were 116% and 106%, respectively. Also, the fluorescence slope is -0.461 (inactive) in assay [4] and 0.0054 (inactive) in assay [6]. Besides, in assay [5], the NADPH fluorescence slope was -0.000212 (inactive).
For `Cc1nc2sc(C(c3cccc(F)c3)N3CCN(C(=O)c4ccco4)CC3)c(O)n2n1` (stereo not drawn), the cell count in assay [1] was found to be 228. Further, the inhibition in assay [1] was -2.8% (inactive); in assay [3] it was -7% (inactive); in assay [7], -14.2% (inactive); in assay [8] it was -22.6% (inactive). The inhibition of aggregation in assay [2] is -3.1% (inactive). Also, the nuclei count worked out at 106% in assay [2] and 112% in assay [3]. The results for the fluorescence slope in assay [4] and in assay [6] were -0.306 (inactive) and 0.00489 (inactive), respectively. Moreover, in assay [5], the NADPH fluorescence slope was -1.4e-05 (inactive).
